Results on 22 compounds are retold here after ChEMBL document CHEMBL4028892, “Discovery of a 1-Methyl-3,4-dihydronaphthalene-Based Sphingosine-1-Phosphate (S1P) Receptor Agonist Ceralifimod (ONO-4641). A S1P1 and S1P5 Selective Agonist for the Treatment of Autoimmune Diseases” (J Med Chem, 2017).

For data set [1], the target named is T1, Sphingosine 1-phosphate receptor 1 (Homo sapiens, UniProt P21453). Kind of data set: Agonist activity at human S1P1 receptor expressed in CHO-K1 cells assessed as increase in S1P-stimulated calcium influx preincubated for 5 mins followed by S1P stimulation measured every 3 secs by fluorescence method. It counts as functional, cell-based. The method in brief:
(§1)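 Fura2 Ca2+ assay in CHO-K1 cells stably expressing human S1P1 or S1P3. Cells were loaded with 5 μM Fura2-AM in Ham's F12 (10% FBS, 20 mM HEPES pH 7.4, 2.5 mM probenecid) for 60 min at 37 °C, then washed. After a 30 s baseline, compound was added (0.1 nM–30 μM final, DMSO), then 100 nM S1P 5 min later. Ratio read every 3 s (ex 340/380, em 500 nm). Increase ratio (%) = B/A×100 against the DMSO-well S1P peak; EC50 taken from the concentration series; mean of ≥2 data points.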

Data set [2] addresses Sphingosine 1-phosphate receptor 3 (Homo sapiens, UniProt Q99500). Kind of data set: Agonist activity at human S1P3 receptor expressed in CHO-K1 cells assessed as increase in S1P-stimulated calcium influx preincubated for 5 mins followed by S1P stimulation measured every 3 secs by fluorescence method. It counts as cell-based.
For data set [3], the species on record is Homo sapiens. Kind of data set: Selectivity ratio of EC50 for human S1P3 receptor to EC50 for human S1P1 receptor. The method in brief: as §1
The test system of data set [4] is Mus musculus. Description: Decrease in peripheral lymphocyte levels in po dosed BALB/c mouse at 4 hrs by automated hematology analyzer. It counts as functional. The method in brief: (§2)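 Compound given orally to 6-week-old male BALB/c mice. At 4 or 24 h, blood was taken from the abdominal aorta under ether anaesthesia and lymphocytes counted on an automated haematology analyser. Counts expressed as % of the vehicle-group mean; ED50 is the dose lowering counts to 50%. One experiment, five mice.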

Data set [5] has as its target S1P3 receptor (sphingosine 1-phosphate receptor 3) (Homo sapiens, UniProt Q99500). Description: Agonist activity at human S1P3 receptor expressed in CHO-K1 cells assessed as increase in S1P-stimulated calcium influx at 30 uM preincubated for 5 mins followed by S1P stimulation measured every 3 secs by fluorescence method relative to control. It counts as cell-based. As to conditions: CHO-K1 cells expressing human S1P3 receptor, read-out: max activation. The method in brief:
as §1

Data set [6] concerns Mus musculus. Description: Decrease in peripheral lymphocyte levels in po dosed BALB/c mouse at 24 hrs by automated hematology analyzer. It counts as functional. In short, it runs like this:
as §2

Data set [7] in a line: Protein binding in human serum at 50 to 5000 ng/ml after 10 mins by ultracentrifugation method. Format: ADME, cell-free. As to conditions: read-out: PB. The method in brief:
(§3)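 Serum protein binding measured at compound concentrations of 50, 500 and 5,000 ng/mL. Mean of four binding experiments.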

The nature of data set [8]: Protein binding in cynomolgus monkey serum at 50 to 5000 ng/ml after 10 mins by ultracentrifugation method. It counts as ADME, cell-free, Macaca fascicularis. As to conditions: read-out: PB. The method in brief:
as §3

Data set [9] in a line: Protein binding in Sprague-Dawley rat serum at 50 to 5000 ng/ml after 10 mins by ultracentrifugation method. Format: ADME, cell-free. The note with it: read-out: PB. The method in brief: as §3
Data set [10] in a line: Metabolic stability in mouse liver microsomes assessed as parent compound remaining after 2 hrs by radio-HPLC method. As to conditions: read-out: Stability. Format: ADME, microsome. The method in brief:
(§4)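 Tritium-labelled compound incubated for 2 h in liver microsomes of each species. Read-out was % of unchanged form remaining; mean of two experiments.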
Background: Liver microsomes are vesicles of endoplasmic reticulum, rich in cytochrome P450 enzymes.

A short description of data set [11]: Metabolic stability in Sprague-Dawley rat liver microsomes assessed as parent compound remaining after 2 hrs by radio-HPLC method. The note with it: read-out: Stability. Format: ADME, microsome. In short, it runs like this: as §4
Data set [12] can be described thus: Metabolic stability in human liver microsomes assessed as parent compound remaining after 2 hrs by radio-HPLC method. Format: ADME, microsome. The note with it: read-out: Stability. The method in brief:
as §4

Data set [13] in a line: Metabolic stability in cynomolgus monkey liver microsomes assessed as parent compound remaining after 2 hrs by radio-HPLC method. As to conditions: read-out: Stability. Format: ADME, Macaca fascicularis, microsome. The method in brief:
as §4

A short description of data set [14]: Protein binding in Lewis rat serum at 50 to 5000 ng/ml after 10 mins by ultracentrifugation method. Format: ADME, cell-free. As to conditions: read-out: PB. In short, it runs like this:
as §3

A short description of data set [15]: Protein binding in mouse serum at 50 to 5000 ng/ml after 10 mins by ultracentrifugation method. It counts as ADME, cell-free. The note with it: read-out: PB. In short, it runs like this:
as §3

Data set [16] deals with T1, Sphingosine 1-phosphate receptor 1. Kind of data set: Agonist activity at human S1P1 receptor expressed in CHO-K1 cells assessed as inhibition of forskolin-stimulated cAMP accumulation after 30 mins by ELISA. It counts as functional, cell-based. A general note: Cyclic AMP is a second messenger, typically raised through Gs and lowered through Gi signalling.
In data set [17] the target is Sphingosine 1-phosphate receptor 5 (Homo sapiens, UniProt Q9H228). Kind of data set: Agonist activity at human S1P5 receptor expressed in CHO-K1 cells assessed as inhibition of forskolin-stimulated cAMP accumulation after 30 mins by ELISA. Format: functional, cell-based.

In general, EC50 refers to the concentration giving half of the maximal effect. One may read the ED50 as the midpoint of the dose-response relation.

T1 sequence (P21453 whole entry): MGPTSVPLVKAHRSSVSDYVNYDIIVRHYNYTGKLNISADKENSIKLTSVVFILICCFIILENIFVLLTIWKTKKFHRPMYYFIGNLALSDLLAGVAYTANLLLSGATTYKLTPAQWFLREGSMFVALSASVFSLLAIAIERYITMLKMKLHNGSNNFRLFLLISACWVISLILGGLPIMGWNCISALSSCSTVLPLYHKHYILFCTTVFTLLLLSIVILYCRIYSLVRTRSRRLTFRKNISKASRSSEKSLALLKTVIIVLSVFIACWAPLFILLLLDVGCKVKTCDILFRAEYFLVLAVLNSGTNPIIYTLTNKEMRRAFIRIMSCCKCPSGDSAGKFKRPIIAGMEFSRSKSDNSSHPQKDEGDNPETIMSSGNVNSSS
Sequence of Sphingosine 1-phosphate receptor 3 (Q99500 whole entry): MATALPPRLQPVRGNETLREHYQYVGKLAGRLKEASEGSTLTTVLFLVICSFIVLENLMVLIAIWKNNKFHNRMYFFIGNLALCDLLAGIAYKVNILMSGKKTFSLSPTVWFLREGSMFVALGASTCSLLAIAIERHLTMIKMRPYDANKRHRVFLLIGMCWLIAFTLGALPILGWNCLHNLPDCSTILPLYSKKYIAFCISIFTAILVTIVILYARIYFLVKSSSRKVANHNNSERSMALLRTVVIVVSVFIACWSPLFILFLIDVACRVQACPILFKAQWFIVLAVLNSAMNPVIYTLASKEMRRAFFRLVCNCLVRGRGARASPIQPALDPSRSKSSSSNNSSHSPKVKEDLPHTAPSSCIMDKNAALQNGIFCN
Sequence of Sphingosine 1-phosphate receptor 5 (Q9H228 whole entry): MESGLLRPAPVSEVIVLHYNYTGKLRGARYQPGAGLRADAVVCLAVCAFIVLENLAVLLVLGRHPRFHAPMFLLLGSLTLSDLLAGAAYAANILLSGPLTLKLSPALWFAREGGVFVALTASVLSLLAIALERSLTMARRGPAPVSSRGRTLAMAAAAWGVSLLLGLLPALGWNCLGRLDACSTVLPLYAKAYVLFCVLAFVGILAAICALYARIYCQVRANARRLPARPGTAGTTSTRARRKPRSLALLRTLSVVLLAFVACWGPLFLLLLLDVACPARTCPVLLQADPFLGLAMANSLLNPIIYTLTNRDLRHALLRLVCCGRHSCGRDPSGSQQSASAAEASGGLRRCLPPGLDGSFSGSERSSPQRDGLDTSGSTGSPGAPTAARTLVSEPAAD
Sequence of S1P3 receptor (sphingosine 1-phosphate receptor 3) (Q99500 whole entry): as the sequence (Q99500 whole entry) above

Consider `CC1=C(CN2CC(C(=O)O)C2)CCc2cc(OCc3ccc4ccccc4c3)ccc21`, for which the concentration for a half-maximal effect (EC50) is 54 nM in data set [1] and over 10000 nM in data set [2]. In addition, in data set [3], the Ratio EC50 was over 190.
In the case of `CC1=C(CN2CC(C(=O)O)C2)CCc2cc(OCc3ccc(CC(C)C)cc3)ccc21`, the EC50 was 5 nM in [1] and over 30000 nM in [2]. Besides, the Ratio EC50 in data set [3] was over 6000. The ED50 in data set [4] was found to be 0.39 mg/kg. Further, the Emax at 3 s, 30 µM in [5] was under 50%.
Turning to `COc1cc(C)ccc1COc1ccc2c(c1)CCC(CN1CC(C(=O)O)C1)=C2C`, the EC50 was 1.4 nM in data set [1] and over 30000 nM in data set [2]. In addition, the Ratio EC50 in data set [3] was over 21000. This compound also returned a median effective dose (ED50) in data set [4] of over 0.1 mg/kg.
In the case of `CC1=C(CN2CC(C(=O)O)C2)CCc2cc(OCc3ccc(CC(C)C)cc3F)ccc21`, the EC50 in [1] is 2.6 nM; in data set [2], over 30000 nM. The Ratio EC50 in data set [3] was over 12000. In [4], this compound gave an ED50 of 0.073 mg/kg.
The matching figures for `CC1=C(CN2CC(C(=O)O)C2)CCc2cc(OCCC3CCc4ccccc43)ccc21` (configuration not stated): 1.7 nM, 5500 nM, over 3200 and over 1 mg/kg.
In the case of `COc1cc(CC(C)C)ccc1COc1ccc2c(c1)CCC(CN1CC(C(=O)O)C1)=C2C`, the 50% effective concentration (EC50) in data set [1] came out at 1 nM; in data set [2] it was 9300 nM. The ED50 in data set [6] came to 0.04 mg/kg; in data set [4], 0.0092 mg/kg. The Ratio EC50 in data set [3] came out at 9300.
In the case of `CC1=C(CN2CC(C(=O)O)C2)CCc2cc(OCCCc3ccccc3)ccc21`, the Ratio EC50 in data set [3] is 1700. In data set [4], the ED50 worked out at 0.4 mg/kg.
As for `CCCc1cc(OC)c(COc2ccc3c(c2)CCC(CN2CC(C(=O)O)C2)=C3C)cn1`, the concentration giving a half-maximal response (EC50) in [1] is 57 nM; in data set [2] it was over 30000 nM. Also, the Ratio EC50 in data set [3] was over 530. The compound also registered a median effective dose (ED50) in data set [4] of over 0.1 mg/kg.
The like results for `CC1=C(CN2CC(C(=O)O)C2)CCc2cc(OCc3ccc(CC(C)C)cc3C)ccc21` were, in that order, 13 nM, over 30000 nM, over 2300 and 0.23 mg/kg.
On to `[3H]C(C1=C(C)c2ccc(OCc3ccc(CCC)cc3OC)cc2CC1)N1CC(C(=O)O)C1` (configuration not stated), for which the fraction unbound at 10 min in data set [7] was 0.029 to 0.032; in data set [8], 0.027 to 0.029; in data set [9] it was 0.018 to 0.023; in [14], 0.023 to 0.028; in data set [15], 0.029 to 0.038. The remaining at 2 h in data set [10] came to 93.3%; in [11], 92.6%; in data set [12], 95.2%; in data set [13], 94.1%.
With `CCc1ccc(COc2ccc3c(c2)CCC(CN2CC(C(=O)O)C2)=C3C)c(OC)c1`, the EC50 in data set [1] was 0.58 nM; in [2], over 30000 nM. Further, the 50% effective dose (ED50) in [6] stood at 0.3 mg/kg; in [4], 0.026 mg/kg. The Ratio EC50 in data set [3] is over 52000.
As for `CC1=C(CN2CC(C(=O)O)C2)CCc2cc(OCCC3CCCc4ccccc43)ccc21` (configuration not stated), the concentration for a half-maximal effect (EC50) was 97 nM in data set [1] and over 30000 nM in [2]. For the same compound, the Ratio EC50 in data set [3] is over 310.
For `CCCCc1ccc(COc2ccc3c(c2)CCC(CN2CC(C(=O)O)C2)=C3C)c(OC)c1`, the EC50 was 3.5 nM in data set [1] and over 30000 nM in [2]. The ED50 in data set [6] was determined as 0.18 mg/kg; in [4] it was 0.09 mg/kg. For the same compound, the Ratio EC50 in data set [3] was over 8600.
In the case of `CC1=C(CN2CC(C(=O)O)C2)CCc2cc(OCc3ccc(CC(C)C)cc3Cl)ccc21`, the 50% effective concentration (EC50) in data set [1] was 4.5 nM; in [2], over 30000 nM. In addition, in [3], the Ratio EC50 was over 6700. Further, in data set [4], the ED50 was found to be 0.19 mg/kg.
Turning to `CCCc1ccc(COc2ccc3c(c2)CCC(CN2CC(C(=O)O)C2)=C3C)c(OC)n1`, the concentration for a half-maximal effect (EC50) is 0.58 nM in [1] and 6800 nM in data set [2]. In data set [3], the Ratio EC50 stood at 12000. The compound further came in with a 50% effective dose (ED50) in data set [4] of 0.011 mg/kg.
The like results for `COc1cc(CC(C)(C)O)ccc1COc1ccc2c(c1)CCC(CN1CC(C(=O)O)C1)=C2C` were, in that order, 6.6 nM, over 30000 nM, over 4500 and 0.16 mg/kg.
Consider `CCCc1ccc(COc2ccc3c(c2C)CCC(CN2CC(C(=O)O)C2)=C3C)c(OC)n1`, for which the EC50 in [16] is 0.19 nM; in data set [1], 1.2 nM; in data set [17] it was 0.92 nM; in data set [2], over 30000 nM. For the same compound, the ED50 in [6] was found to be 0.048 mg/kg; in data set [4], 0.017 mg/kg. For the same compound, the Ratio EC50 in [3] is over 25000.
As to `COc1cc(COc2ccc3c(c2)CCC(CN2CC(C(=O)O)C2)=C3C)ccc1CC(C)C`, the EC50 in data set [1] came to 3 nM; in data set [2], 4000 nM. Also, the Ratio EC50 in data set [3] stood at 1300. Besides, in data set [4], the ED50 was determined as 0.034 mg/kg.
As for `CC1=C(CN2CC(C(=O)O)C2)CCc2cc(OCC3Cc4ccccc4C3)ccc21`, the 50% effective concentration (EC50) in data set [1] is 7.9 nM; in data set [2], over 30000 nM. The Ratio EC50 in data set [3] is over 3800. The ED50 in data set [4] was over 1 mg/kg.
In the case of `CC1=C(CN2CC(C(=O)O)C2)CCc2cc(OCC3CCc4ccccc4C3)ccc21` (configuration not stated), the figures for the concentration giving a half-maximal response (EC50) in data set [1] and in data set [2] were 19 nM and over 30000 nM, respectively. In addition, in [3], the Ratio EC50 is over 1600.
In the case of `CCCc1ccc(COc2ccc3c(c2C)CCC(CN2CC(C(=O)O)C2)=C3C)c(OC)c1`, the EC50 was 0.072 nM in [16], 1.2 nM in data set [1], 0.98 nM in data set [17] and over 30000 nM in data set [2]. Also, the ED50 in [6] was determined as 0.072 mg/kg; in [4], 0.032 mg/kg. Further, the Ratio EC50 in [3] was over 25000.
For `CCCc1ccc(COc2cc3c(cc2C)C(C)=C(CN2CC(C(=O)O)C2)CC3)c(OC)c1`, the values for the concentration for a half-maximal effect (EC50) in data set [1] and in [2] were 540 nM and over 30000 nM, respectively. In addition, in data set [3], the Ratio EC50 is over 56.
